# Compound activity deposited in PubChem by several laboratories.
# Rows were chosen to be rich in hits. Some 4.9% of all compounds tested hit in one or more screens of this group.
# FLuc act counter: FLuc activators, initial screening, artefact control for FLuc-dependent activation tests, biochemical, ATPlite luminescence; Luciferin 4-monooxygenase (Photinus pyralis), P08659; 200,000 tested, under 10 active; ATPlite luciferase biochemical, 10 min; 0 = ATP-free wells, 1 = DMSO control; activation factor at 10 µM;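 active = luciferase activation factor, scaled between plate controls, of at least 2 with compound at 10 µM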
# Target sequence (P08659 whole entry, looked up): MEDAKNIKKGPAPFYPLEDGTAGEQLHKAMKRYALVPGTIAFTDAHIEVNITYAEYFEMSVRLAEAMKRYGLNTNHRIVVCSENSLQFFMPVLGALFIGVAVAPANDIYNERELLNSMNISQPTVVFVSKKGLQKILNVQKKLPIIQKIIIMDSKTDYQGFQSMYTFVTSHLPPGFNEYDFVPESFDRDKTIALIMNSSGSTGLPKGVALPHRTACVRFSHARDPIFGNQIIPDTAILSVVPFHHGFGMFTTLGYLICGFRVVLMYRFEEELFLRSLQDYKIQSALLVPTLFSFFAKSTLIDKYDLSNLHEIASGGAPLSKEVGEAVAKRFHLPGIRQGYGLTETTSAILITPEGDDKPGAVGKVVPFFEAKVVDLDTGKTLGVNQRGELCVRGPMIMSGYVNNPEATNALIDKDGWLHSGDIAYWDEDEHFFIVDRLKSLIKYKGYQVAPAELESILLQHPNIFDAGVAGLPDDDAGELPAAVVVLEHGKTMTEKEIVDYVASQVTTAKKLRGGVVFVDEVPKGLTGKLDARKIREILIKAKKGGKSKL
#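 System: cell-free luciferase reagent; medium: PBS as buffer for the ATP substrate; doses: test compounds dosed from 2 mM stocks in 100% DMSO; incubation: 10 min, room temperature; measured by: luminescence from luciferase reaction; read-out: luciferase activation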
# FLuc inh counter: firefly luciferase enzyme inhibitors, primary screen, artefact control for luciferase-based inhibitor screens, biochemical, luminescence, ATPLite; Luciferin 4-monooxygenase (Photinus pyralis), P08659; 10 min; inhibition, % at 10 µM; 200,000 compounds, 1.5% hits; AID 1006, 2008;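 active = inhibition above about 50% when tested at 10 µM, limit read from the data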
# STAT1 inh: STAT1 signaling inhibitors, primary screen, cell-based, HTS, luciferase reporter; NIH 3T3 STAT1-luciferase reporter, IFN-gamma, luminescence; inhibition, % at 5.5 µM; 200,000 compounds, 0.35% hits; AID 920, 2007;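 active = inhibition above a set limit, the mean inhibition across all tested compounds plus 3 SD, cut at about 34% in these data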;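 note: 0% = IFN-gamma with DMSO and 100% = IFN-gamma with 300 µM nifuroxazide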
# STAT1 act: STAT1 signaling activators, primary screen, cell-based, HTS, luciferase reporter; activation (% of control), % at 5.5 µM; 200,000 compounds, 2.6% hits; NIH 3T3 STAT1-luciferase reporter, IFN-gamma, luminescence; 100% = IFN-gamma alone, no compound;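 active = activation above the screen-wide mean activation plus 3 SD, cut at about 130% in these data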;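 note: raw ratio to IFN-gamma control signal so 100% means no change and 0% no light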
# STAT3 act: IL-6 driven STAT3 reporter potentiators, primary screen, U3A cells, luciferase, luminescence, MLSCN library; activation (% of control), % at 5.6 µM; 190,000 compounds, 0.91% hits; IL-6 STAT3-luciferase reporter; 100% = signal with IL-6 EC80 alone;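 active = activation above the screen-wide mean of compound activation plus 3 SD, cut at about 130% in these data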;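 note: 0% = background luminescence of wells with medium and substrate only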
#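 Detection: reporter luminescence signal / Assay system: STAT1-lacking human U3A cells, STAT3 luciferase reporter / Incubation: compound pre-incubation 1 h before IL-6, then 6 h stimulation at 37 °C / Control set: IL-6-only high control / Read-out: % activation relative to IL-6 control / Probe or stimulus: Interleukin-6, 33 ng/mL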
# STAT3 blocker: IL-6 driven STAT3 reporter inhibitors, primary screen, U3A cells, luciferase, luminescence, MLSCN library; AID 862, 2007; IL-6 STAT3-luciferase reporter; host cell line lacks STAT1; inhibition, % at 5.5 µM; 190,000 compounds, 0.89% hits;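 active = inhibition above the mean inhibition across all screened compounds plus 3 SD, cut at about 44% in these data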;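 note: 0% = DMSO only wells and 100% = 100 µM nifuroxazide control wells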
# Starred values were filed as active, the others as inactive; · = no result given.
SMILES,FLuc act counter,FLuc inh counter,STAT1 inh,STAT1 act,STAT3 act,STAT3 blocker
COCCNc1ncnc2c1cnn2Cc1ccc(Cl)cc1,1.1,-8,-5,105,105,-3
COc1ccc(C(=O)Nn2cnc3ccccc3c2=O)c(OC)c1,0.9,8,-45,141*,108,-4
CN(C)c1ccc(N=Cc2ccco2)cc1,1,2,-55,150*,112,-10
CC(C)NC(=O)CNc1ccc(C(F)(F)F)cc1[N+](=O)[O-],1.1,-7,-7,104,103,-2
CCc1cccc2c(C(=O)COC(=O)c3ccc(O)cc3)c[nH]c12,1.1,-7,-36,132*,114,-14
c1ccc(-c2nnc(-c3ccco3)o2)cc1,0.8,18,-42,138*,99,5
COc1ccc(C=Nc2cccc3c(=O)[nH][nH]c(=O)c23)c2ccccc12,1.1,-9,-4,102,103,-3
O=C(O)CCn1nnc(-c2ccccc2)n1,1,-4,-2,100,106,-6
Cc1sc2nc(CN3CCOCC3)[nH]c(=S)c2c1C,1,1,3,97,112,-9
CCOc1cccc2cc(-c3csc(NC(=O)CCC(=O)NCCN4CCCCC4C)n3)c(=O)oc12 (stereo not drawn),0.7,29,-50,145*,107,5
COc1ccc(CC(=O)Nc2ccc(-c3noc(-c4cccc(OC)c4)n3)cc2)cc1,1.1,-10,10,91,89,15
CC1N(C)c2cc(NC(=O)c3ccco3)ccc2C1(C)C (stereo not drawn),0.5,49,-47,143*,109,-5
Cc1nn(C(=O)c2cc3sccc3[nH]2)c(C)c1C,0.9,14,-41,138*,143*,-50
COc1ccc(C2=C(N)c3ccccc3C2=O)cc1,0.4,57*,-35,133*,90,14
O=C(NC1CCCC1)c1n[nH]c2ccccc12,0.8,18,-41,138*,95,8
COc1ccc(-c2cc(C(F)(F)F)nc(S(C)(=O)=O)n2)cc1,1.1,-6,30,72,96,2
Cc1c(NC(=O)COC(=O)c2cc(-c3ccc(-c4ccccc4)cc3)nc3ccccc23)c(=O)n(-c2ccccc2)n1C,0.2,85*,-51,146*,105,-11
CC(C)(C)C1CCc2c(C(=O)N/N=C/c3cccs3)csc2C1 (stereo not drawn),0.9,7,-33,129*,115,-14
Cc1nn(C)c(C)c1NC(=O)CSc1nc(-c2ccccc2Cl)nc2c1cnn2-c1ccccc1,1,-4,-11,110,107,-4
COc1ccc(-c2csc(NC(=O)c3cc(=O)c4ccccc4o3)n2)cc1OC,1,1,8,92,93,9
Cc1ccc(C(=O)Nc2cnc3ccccc3c2)cc1,0.1,89*,91*,16,9,110*
Clc1ccc(C[n+]2cc(-c3ccccc3)n3c2CCC3)cc1Cl,1.1,-7,16,86,75,32
COc1ccc(Br)cc1S(=O)(=O)NCCCN1CCOCC1,1.1,-7,5,95,95,12
O=C(Oc1ccc(-c2ccccc2)cc1)N1CCCCC1,0.9,7,-33,130*,98,3
Cc1cccc(N=C2NN=C(c3ccc4c(c3)OCCO4)CS2)c1,0.2,81*,-13,111,72,37
SMILES,FLuc act counter,FLuc inh counter,STAT1 inh,STAT1 act,STAT3 act,STAT3 blocker
Cc1cccc(Nc2nnc(SCC(=O)Nc3ccccc3[N+](=O)[O-])s2)c1C,1,2,-7,106,119,-20
O=C(Nc1nccs1)c1ccc(Br)o1,0.9,8,-7,106,114,-13
O=C(/C=C\Nc1cccc(F)c1)c1cccs1,0.2,79*,-38,149*,84,26
CCOC(=O)c1sc(=NC(=O)c2cccc(C)c2)n(C)c1C,0.6,40,-47,142*,106,-6
CC1CCN(C(=O)Cn2nnc(-c3cccs3)n2)CC1,1,3,-33,129*,110,-7
CN(CC1CCCO1)S(=O)(=O)c1ccc(C(=O)Nc2ccc3c(c2)OCO3)cc1 (stereo not drawn),1,-2,8,91,96,8
COc1cccc(-c2noc(-c3cccs3)n2)c1,0.5,50*,-42,139*,84,24
FC(F)(F)c1cccnc1N1CCN(c2ncnc3nc[nH]c23)CC1,1.1,-6,4,97,88,15
O=C(NNC(=S)Nc1ccc(Cl)cc1)c1cccs1,0.9,8,-35,131*,91,15
O=c1cc(-c2ccc(F)cc2F)[nH]c2ccccc12,1,2,-2,102,98,0
O=C(Nc1ccc2c(c1)OCO2)c1cc(C2CC2)on1,0.5,47,-48,146*,92,10
O=C(COc1ccccc1)NC1=NCCS1,0.7,31,-24,122,108,-11
Cc1ccc(Nc2nnc(SCC3CCCCO3)s2)cc1 (stereo not drawn),0.9,7,-22,120,113,-17
O=S1(=O)CCC(NC(=S)N2CCCCC2)C1 (stereo not drawn),1,-5,-5,104,105,0
COC(=O)[C@@]1(Cc2ccc(F)cc2)[C@H]2c3cc(C(=O)N4CCCC4)n(CCc4ccccn4)c3C[C@H]2CN1C(=O)c1ccccc1,1,0,13,88,90,9
CN1CCN(C(=O)C2=C[C@H](C(C)(C)C)C[C@H](OCCCCO)O2)CC1,1,0,2,99,·,·
O=C1CN(C(=O)c2cc3ccccc3o2)c2ccccc2N1,1,0,-12,110,96,7
CSC1=NCCN1C(=O)C12CC3CC(CC(C3)C1)C2,1,0,0,101,99,6
O=C(CSc1ncccn1)NC(=O)c1ccccc1,1,1,-5,104,99,5
CC(C)c1ccc2oc(-c3cc(N)ccc3O)nc2c1,0.1,93*,-17,116,71,36
